Experimental data from ChEMBL document CHEMBL3526090, “Pharmacokinetic mechanism involved in the prolonged high retention of laninamivir in mouse respiratory tissues after intranasal administration of its prodrug laninamivir octanoate” (Drug Metab Dispos, 2013).
≈ marks a conversion by molar mass, not a printed value. One block for each compound: values may come before it.

How the values were obtained:
[1] = Prodrug activation in primary cultured BALB/c mouse airway epithelial cells assessed as formation of laninamivir measured at 60 mins by LC-MS/MS analysis; assay type: cell-based; conditions: epithelial cell, 1 h
How it was run: (§1)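 Primary airway epithelial cells from BALB/c mice were obtained by collagenase digestion and negative immunomagnetic selection, then grown to confluence on collagen I. Cells were pre-incubated 30 min in serum-free F-12K. For the time course they were exposed to 50 μM LO for up to 120 min; for concentration dependence, to 10–1000 μM LO for 60 min, at 37°C. After ice-cold PBS washes and Triton lysis, intracellular LO and laninamivir were measured by LC-MS/MS and normalized to Lowry protein, in triplicate.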

[2] = Elimination half life in BALB/cAnNCrlCrlj mouse epithelial lining fluid at 0.5 umol/kg administered intranasally; assay type: ADME, tissue-based
How it was run: (§2)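 Female BALB/c mice (7 weeks old) received a single intranasal dose of 0.5 μmol/kg at 2.5 ml/kg, with N=3–4 per time point up to 24 h. Plasma, BAL fluid (3 × 1 ml PBS pH 7.4) and lung homogenate were taken, and AEBSF was added to a final 5 mM. LO and laninamivir were measured by LC-MS/MS. ELF levels were corrected using the urea ratio between plasma and BAL. Non-compartmental analysis on mean concentrations gave Cmax/Tmax by observation, t1/2 from ≥3 terminal log points, and AUClast by the trapezoidal method.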

[3] = tested on: Lung; test: Cmax in BALB/cAnNCrlCrlj mouse lung at 0.5 umol/kg administered intranasally; assay type: ADME; set-up: dose 0.5 umol/kg, route nasal; conditions: in vivo, inhaled_or_intranasal; how it was run: as §2
[4] = Tmax in BALB/cAnNCrlCrlj mouse lung at 0.5 umol/kg administered intranasally; assay type: ADME; conditions: inhaled or intranasal; how it was run: as §2
[5] = Drug uptake in primary cultured BALB/c mouse airway epithelial cells at 50 uM measured up to 90 mins by LC-MS/MS analysis; assay type: ADME, cell-based; conditions: epithelial cell; how it was run: as §1
[6] = Prodrug activation in primary cultured BALB/c mouse airway epithelial cells assessed as formation of laninamivir at 50 uM measured up to 60 to 90 mins by LC-MS/MS analysis; assay type: cell-based; conditions: epithelial cell; how it was run: as §1
[7] = Elimination half life in BALB/cAnNCrlCrlj mouse plasma at 0.5 umol/kg administered intranasally; assay type: ADME, cell-free; conditions: inhaled or intranasal, read-out: beta t1/2 (converted); how it was run: as §2
[8] = AUClast in BALB/cAnNCrlCrlj mouse plasma at 0.5 umol/kg administered intranasally; assay type: ADME, cell-free; set-up: dose 0.5 umol/kg, time 0 - last, route nasal; conditions: inhaled or intranasal; how it was run: as §2
[9] = Cmax in BALB/cAnNCrlCrlj mouse epithelial lining fluid at 0.5 umol/kg administered intranasally; assay type: ADME, tissue-based; set-up: dose 0.5 umol/kg, route nasal; conditions: inhaled or intranasal; how it was run: as §2
[10] = Prodrug activation in primary cultured BALB/c mouse airway epithelial cells assessed as formation of laninamivir measured at 50 uM measured at 24 hrs by LC-MS/MS analysis; assay type: cell-based; conditions: epithelial cell
How it was run: (§3)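 Confluent primary BALB/c airway epithelial cells were loaded with 50 μM LO for 60 min and then washed. They were then incubated in drug-free medium at 37°C for up to 24 h, with the medium fully replaced at each sampling point. Cells were washed with ice-cold PBS and lysed. LO and laninamivir in medium and cells were measured by LC-MS/MS and normalized to Lowry protein, in triplicate. Release and hydrolysis rate constants were obtained by first-order compartmental modelling.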

[11] = AUClast in BALB/cAnNCrlCrlj mouse epithelial lining fluid at 0.5 umol/kg administered intranasally; assay type: ADME, tissue-based; set-up: dose 0.5 umol/kg, route nasal, time 0 - last; conditions: inhaled or intranasal; how it was run: as §2
[12] = Drug uptake in BALB/cAnNCrlCrlj mouse epithelial lining fluid at 0.5 umol/kg administered intranasally measured at 4 hrs by LC-MS/MS analysis; assay type: ADME, tissue-based; conditions: inhaled or intranasal, read-out: Drug uptake
How it was run: (§4)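 Female BALB/c mice were dosed intranasally at 0.5 μmol/kg (2.5 ml/kg), N=3–4 per time point. At each sampling time, blood was taken by cardiac puncture, BAL was done with 3 × 1 ml PBS, and lungs were homogenized in 50% acetonitrile. LO and laninamivir were quantified by LC-MS/MS, calibrated over 1–100 ng/ml and 0.5–100 ng/ml respectively. ELF concentration was calculated as CBAL × (urea in plasma / urea in BAL).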

[13] = Tmax in BALB/cAnNCrlCrlj mouse plasma at 0.5 umol/kg administered intranasally; assay type: ADME, cell-free; conditions: inhaled or intranasal; how it was run: as §2
[14] = Tmax in BALB/cAnNCrlCrlj mouse epithelial lining fluid at 0.5 umol/kg administered intranasally; assay type: ADME, tissue-based; conditions: inhaled or intranasal; how it was run: as §2
[15] = Cmax in BALB/cAnNCrlCrlj mouse plasma at 0.5 umol/kg administered intranasally; assay type: ADME, cell-free; set-up: dose 0.5 umol/kg, route nasal; conditions: inhaled or intranasal; how it was run: as §2
[16] = tested on: Lung; test: AUClast in BALB/cAnNCrlCrlj mouse lung at 0.5 umol/kg administered intranasally; assay type: ADME; conditions: in vivo, inhaled_or_intranasal; how it was run: as §2
[17] = Aqueous solubility of the compound; assay type: physicochemical; conditions: buffer
[18] = Lipophilicity, log D of the compound at pH 7.4; assay type: physicochemical; conditions: buffer
[19] = tested on: Lung; test: (§5) Elimination half life in BALB/cAnNCrlCrlj mouse lung at 0.5 umol/kg administered intranasally; assay type: ADME, tissue-based; conditions: in vivo, inhaled_or_intranasal; how it was run: as §2
[20] = AUClast in BALB/cAnNCrlCrlj mouse epithelial lining fluid treated with laninamivir octanoate at 0.5 umol/kg administered intranasally; assay type: ADME, tissue-based; set-up: dose 0.5 umol/kg, time 0 - last, route nasal; conditions: inhaled or intranasal; how it was run: as §2
[21] = tested on: Lung; test: Cmax in BALB/cAnNCrlCrlj mouse lung treated with laninamivir octanoate at 0.5 umol/kg administered intranasally; assay type: ADME; set-up: dose 0.5 umol/kg, route nasal; conditions: in vivo, inhaled_or_intranasal; how it was run: as §2
[22] = Cmax in BALB/cAnNCrlCrlj mouse epithelial lining fluid treated with laninamivir octanoate at 0.5 umol/kg administered intranasally; assay type: ADME; set-up: dose 0.5 umol/kg, route nasal; conditions: inhaled or intranasal; how it was run: as §2
[23] = Drug level in primary cultured BALB/c mouse airway epithelial cells treated with laninamivir octanoate at 50 uM measured at 24 hrs by LC-MS/MS analysis; assay type: ADME, cell-based; conditions: epithelial cell; how it was run: as §3
[24] = Tmax in BALB/cAnNCrlCrlj mouse epithelial lining fluid treated with laninamivir octanoate at 0.5 umol/kg administered intranasally; assay type: ADME, tissue-based; conditions: inhaled or intranasal; how it was run: as §2
[25] = Elimination half life in BALB/cAnNCrlCrlj mouse plasma treated with laninamivir octanoate at 0.5 umol/kg administered intranasally; assay type: ADME, cell-free; conditions: inhaled or intranasal, read-out: beta t1/2 (converted); how it was run: as §2
[26] = Elimination half life in BALB/cAnNCrlCrlj mouse epithelial lining fluid treated with laninamivir octanoate at 0.5 umol/kg administered intranasally; assay type: ADME; conditions: inhaled or intranasal, read-out: beta t1/2 (converted); how it was run: as §2
[27] = tested on: Lung; test: Drug concentration in BALB/cAnNCrlCrlj mouse lung treated with laninamivir octanoate at 0.5 umol/kg administered intranasally measured at 24 hrs; conditions: in vivo, inhaled_or_intranasal
[28] = tested on: Lung; test: AUClast in BALB/cAnNCrlCrlj mouse lung treated with laninamivir octanoate at 0.5 umol/kg administered intranasally; assay type: ADME; conditions: in vivo, inhaled_or_intranasal; how it was run: as §2
[29] = Tmax in BALB/cAnNCrlCrlj mouse plasma treated with laninamivir octanoate at 0.5 umol/kg administered intranasally; assay type: ADME, cell-free; conditions: inhaled or intranasal; how it was run: as §2
[30] = AUClast in BALB/cAnNCrlCrlj mouse plasma treated with laninamivir octanoate at 0.5 umol/kg administered intranasally; assay type: ADME, cell-free; set-up: dose 0.5 umol/kg, time 0 - last, route nasal; conditions: inhaled or intranasal; how it was run: as §2
[31] = Tmax in BALB/cAnNCrlCrlj mouse lung treated with laninamivir octanoate at 0.5 umol/kg administered intranasally; assay type: ADME; conditions: inhaled or intranasal; how it was run: as §2
[32] = tested on: Plasma; test: Drug uptake in BALB/cAnNCrlCrlj mouse plasma at 0.5 umol/kg administered intranasally measured after 8 hrs by LC-MS/MS analysis; assay type: ADME, cell-free; conditions: inhaled_or_intranasal; how it was run: as §4
[33] = Elimination half life in human treated with laninamivir octanoate administered intranasally; assay type: ADME, organism-based; conditions: in vivo, inhaled or intranasal, read-out: beta t1/2 (converted)
[34] = Elimination half life in BALB/cAnNCrlCrlj mouse lung treated with laninamivir octanoate at 0.5 umol/kg administered intranasally; assay type: ADME, tissue-based; conditions: inhaled or intranasal, read-out: beta t1/2 (converted); how it was run: as §2
[35] = Tmax in human treated with laninamivir octanoate at 40 mg administered intranasally; assay type: ADME, organism-based; conditions: in vivo, inhaled or intranasal
[36] = tested on: Lung; test: Drug uptake in BALB/cAnNCrlCrlj mouse lung at 0.5 umol/kg administered intranasally measured at 24 hrs by LC-MS/MS analysis; assay type: ADME, tissue-based; conditions: in vivo, inhaled_or_intranasal; how it was run: as §4
[37] = Drug uptake in BALB/cAnNCrlCrlj mouse epithelial lining fluid treated with laninamivir octanoate at 0.5 umol/kg administered intranasally measured at 24 hrs by LC-MS/MS analysis; assay type: ADME, tissue-based; conditions: inhaled or intranasal, read-out: Drug uptake; how it was run: as §4
[38] = Cmax in BALB/cAnNCrlCrlj mouse plasma treated with laninamivir octanoate at 0.5 umol/kg administered intranasally; assay type: ADME, cell-free; set-up: dose 0.5 umol/kg, route nasal; conditions: inhaled or intranasal; how it was run: as §2
[39] = Drug uptake in BALB/cAnNCrlCrlj mouse epithelial lining fluid treated with laninamivir octanoate at 0.5 umol/kg administered intranasally measured at 4 hrs by LC-MS/MS analysis; assay type: ADME; conditions: inhaled or intranasal, read-out: Drug uptake; how it was run: as §4
[40] = as §5; assay type: ADME, tissue-based; conditions: BALB/cAnNCrlCrlj, lung, inhaled or intranasal, 0.5 umol/kg, read-out: beta t1/2 (converted); how it was run: as §2
[41] = Drug level in primary cultured BALB/c mouse airway epithelial cells treated with laninamivir octanoate at 50 uM measured up 60 to 90 mins by LC-MS/MS analysis; assay type: ADME, cell-based; conditions: epithelial cell; how it was run: as §1

- Drug metabolism [1]: Dose-dependent effect
- beta t1/2 ([2]; in vivo, inhaled_or_intranasal): 1.1 h
- Cmax [3]: 1760 pmol/g
- Tmax [4]: 0.5 h
- Drug uptake [5]: Active
- Drug metabolism [6]: metabolite_detected
- half-life [7]: 0.6 h
- AUC(0-t) [8]: 0.323 µM·h
- Cmax [9]: 20.4 µM
- Drug metabolism [10]: metabolite_detected
- AUC(0-t) [11]: 23.6 µM·h
- concentration at 4 h [12]: 0.348 µM
- Tmax [13]: 0.5 h
- Tmax [14]: 1.98 min
- Cmax [15]: 0.242 µM
- AUClast [16]: 4480 pmol·h/g
- solubility [17]: 1270 µM (≈ 600 µg/mL)
- logD [18]: -0.01
- beta t1/2 [19]: 1.3 h
Structure (SMILES): CCCCCCCC(=O)OC[C@@H](O)[C@@H](OC)[C@@H]1OC(C(=O)O)=C[C@H](NC(=N)N)[C@H]1NC(C)=O [LANINAMIVIR OCTANOATE]

- half-life ([2]; BALB/cAnNCrlCrlj, epithelial lining fluid, inhaled or intranasal, 0.5 umol/kg, read-out: beta t1/2 (converted)): 25.4 h
- Cmax [3]: 1020 pmol/g
- AUC(0-t) [20]: 26.5 µM·h
- Tmax [4]: 0.25 h
- Cmax [21]: 4350 pmol/g
- Cmax [22]: 1.52 µM
- Drug metabolism [23]: metabolite_detected
- Tmax [24]: 1 h
- half-life [25]: 13.1 h
- half-life [26]: 25.1 h
- AUC(0-t) [8]: 0.782 µM·h
- Cmax [9]: 19.9 µM
- concentration at 24 h [27]: 2680 pmol/g
- AUC(0-t) [11]: 19.6 µM·h
- AUClast [28]: 75800 pmol·h/g
- Tmax [29]: 1 h
- AUC(0-t) [30]: 0.445 µM·h
- concentration at 4 h [12]: 0.0513 µM
- Tmax [13]: 0.5 h
- Tmax [31]: 6 h
- Tmax [14]: 1.98 min
- Drug uptake [32]: Not Active
- Cmax [15]: 0.478 µM
- half-life [33]: 72 h
- half-life [34]: 30.9 h
- AUClast [16]: 9890 pmol·h/g
- Tmax [35]: 4 h
- logD [18]: -2.18
- Drug uptake [36]: 282 pmol/g
- concentration at 24 h [37]: 0.842 µM
- Cmax [38]: 0.181 µM
- concentration at 4 h [39]: 1.15 µM
- half-life [40]: 25 h
- Drug metabolism [41]: metabolite_detected
Structure (SMILES): CO[C@@H]([C@@H]1OC(C(=O)O)=C[C@H](NC(=N)N)[C@H]1NC(C)=O)[C@H](O)CO [LANINAMIVIR]
